# Measurements from different studies.
# Target: Interleukin-1 receptor-associated kinase 3 (IRAK3, Homo sapiens, UniProt Q9Y616)
# Sequence (Q9Y616 1-596, as in one of the studies): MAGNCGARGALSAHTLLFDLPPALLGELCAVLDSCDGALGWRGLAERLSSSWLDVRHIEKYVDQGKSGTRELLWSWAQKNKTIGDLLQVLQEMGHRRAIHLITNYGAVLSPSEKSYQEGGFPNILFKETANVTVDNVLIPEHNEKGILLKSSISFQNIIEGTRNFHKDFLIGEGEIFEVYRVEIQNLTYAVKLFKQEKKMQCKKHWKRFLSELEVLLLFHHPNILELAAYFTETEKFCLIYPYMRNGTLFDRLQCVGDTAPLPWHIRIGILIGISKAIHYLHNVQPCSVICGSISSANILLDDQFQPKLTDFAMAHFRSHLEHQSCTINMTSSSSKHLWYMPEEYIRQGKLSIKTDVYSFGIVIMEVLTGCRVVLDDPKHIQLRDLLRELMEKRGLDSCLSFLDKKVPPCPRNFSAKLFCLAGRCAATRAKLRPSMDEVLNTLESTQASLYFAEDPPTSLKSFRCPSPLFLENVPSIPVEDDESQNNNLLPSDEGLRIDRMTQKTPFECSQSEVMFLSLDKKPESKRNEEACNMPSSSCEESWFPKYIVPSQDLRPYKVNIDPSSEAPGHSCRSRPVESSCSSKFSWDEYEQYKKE
Structure (SMILES),assay,conditions,remaining binding
CNC(=O)[C@@H]1CC[C@@H](n2c(-c3ccc4cnccc4c3)nc3ccc(C(=O)NCc4cccc(C(N)=O)c4)cc32)C1,"binding, competition with immobilised ligand",1 µM,97%
Nc1cnc(N2CCc3cc(S(=O)(=O)Nc4c(F)cc(Cl)cc4F)cc(N4CCCC4=O)c32)nc1,"cell-free assay, competition with immobilised ligand",1 µM,89%
C[C@@H]1CCN(c2nccc(-c3cnn4ncccc34)n2)C1,binding,1 µM,52%
c1cncc(-c2cccc(Nc3nccc(NC4CCCCC4)n3)c2)c1,"binding, competition with immobilised ligand",10 µM,4.5%
CN(C)c1nccc(-c2cnn3ncccc23)n1,binding,1 µM,100%
CNC(=O)Nc1ccc2c(c1)CC[C@@]21OC(=O)N(CC(=O)N(Cc2ccc(F)cc2)[C@@H](C)C(F)(F)F)C1=O,"cell-free assay, competition with immobilised ligand",1 µM,95%
O=C(NCC1CCOCC1)c1n[nH]cc1NC(=O)c1c(F)cccc1F,"binding, competition with immobilised ligand",1 µM,92%
O=C1CCc2cc(Nc3cc(OC4CCOCC4)c([N+](=O)[O-])cc3Cl)ccc2N1,"cell-free assay, competition with immobilised ligand",1 µM,98%
O=C(c1ccc(Nc2ncc(Cl)c(-c3ccc(Cl)s3)n2)cc1)N1CCC(N2CCCC2)CC1,"binding, competition with immobilised ligand",1 µM,1.6%
Cn1nc(C(F)(F)F)cc1-c1cnc(N2CCc3cc(S(=O)(=O)Nc4c(F)cc(Cl)cc4F)cc(N4CCCC4=O)c32)nc1,"cell-free assay, competition with immobilised ligand",1 µM,100%
COc1ncc2cc3ccccc3nc2c1C#N,"cell-free assay, competition with immobilised ligand",5 µM,94%
O=C(NCCCN1CCOCC1)c1ccc(Nc2nccc(-c3cc4ccccc4s3)n2)cc1,"binding, competition with immobilised ligand",1 µM,8.4%
COc1ccnn2ncc(-c3ccnc(N(C)C)n3)c12,binding,1 µM,91%
Cc1cnc(Nc2ccc(C(=O)N3CCC(N4CCCC4)CC3)cc2)nc1-c1cc2ccccc2s1,"binding, competition with immobilised ligand",1 µM,5.3%
CN(CCCC(F)(F)F)c1nccc(-c2cnn3ncccc23)n1,binding,1 µM,94%
CN(c1ccnc(CNc2nc(Nc3ccc4c(c3)CC(=O)N4)ncc2C(F)(F)F)n1)S(C)(=O)=O,"cell-free assay, competition with immobilised ligand",1 µM,11%
Nc1ncc2c(n1)-c1c([nH]c3ccc(C#CC4CC4)cc13)CCCC2,"binding, competition with immobilised ligand",1 µM,71%
FC(F)(F)Oc1cccc(-c2cnc3ccc(-c4ccncc4)nn23)c1,"cell-free assay, competition with immobilised ligand",5 µM,7.6%
O=C(NCc1ncc(C(F)(F)F)cc1Cl)c1ccc2c(c1)C1(CCS(=O)(=O)CC1)[C@H](C1CC1)N2S(=O)(=O)c1ccc(F)cc1,"cell-free assay, competition with immobilised ligand",1 µM,99%
CN(C)c1ncc(F)c(-c2cnn3ncccc23)n1,binding,1 µM,100%
